SENP7 inh – inhibitors of human SENP7 protease; recombinant SENP7, Z-RLRGG-aminoluciferin luminescence, 40 min; inhibition, % at 5 µM; actives 1.5% (n = 330,000); AID 434973;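 active = inhibition above about 50% at the single test dose, limit read from the data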;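 note: plate controls were DMSO with enzyme for no effect and no enzyme buffer wells for full effect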
SENP6 inh – SENP6 protease inhibition; actives 1.8% (n = 330,000); inhibition, % at 10 µM; Q9GZR1; AID 2599; Recombinant SENP6 catalytic domain, aminoluciferin luminescence;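 active = inhibition above about 50% at the single tested dose, limit read from the data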;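 note: plate controls were DMSO wells with enzyme for no effect and DMSO wells lacking enzyme for full effect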
SENP8 block-1 – SENP8 (human) protease inhibition | Q96LD8 | recombinant SENP8, Nedd8 substrate fluorescence | inhibition, % at 20 µM | actives 0.64% (n = 360,000) | AID 602440; in the data active = inhibition mostly above about 40%, no sharp cut-off; inactive = mostly below about 27%
Target sequence (Q96LD8 whole entry, looked up): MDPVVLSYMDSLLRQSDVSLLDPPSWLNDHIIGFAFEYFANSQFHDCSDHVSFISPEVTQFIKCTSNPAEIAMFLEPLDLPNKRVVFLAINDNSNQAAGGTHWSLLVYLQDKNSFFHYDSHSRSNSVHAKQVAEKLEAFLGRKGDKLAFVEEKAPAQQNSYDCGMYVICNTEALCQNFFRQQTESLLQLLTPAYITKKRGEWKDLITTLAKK
UBC13 inh – blocks human UBC13 polyubiquitin chain formation; P61088; TR-FRET; inhibition, % at 20 µM; actives 0.47% (n = 330,000); AID 485273; in the data active = inhibition above about 45%, passing the limit was not always enough
Target sequence (P61088 whole entry, looked up): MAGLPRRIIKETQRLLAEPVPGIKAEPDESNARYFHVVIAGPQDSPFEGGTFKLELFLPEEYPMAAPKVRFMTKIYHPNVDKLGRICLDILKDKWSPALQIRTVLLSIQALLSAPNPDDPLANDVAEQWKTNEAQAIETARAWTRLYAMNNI
Apaf1 inhib – human Apaf-1 inhibition; O14727; reconstituted apoptosome caspase-3 activity, DEVD-Rh110 fluorescence; inhibition, % at 20 µM; actives 0.71% (n = 330,000); active = inhibition of at least 40% at 20 µM;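 note: plate controls were DMSO wells for no effect and DEVD-CHO caspase inhibitor wells for full effect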
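Assay system – apoptosome proteins · Medium – Hepes buffer, pH 7.5 · Also added – cytochrome c with DEVD-Rh110 · Timing – 30 min compound preincubation, 50 min activation, room temperature · Detection – Rh110 fluorescence, excitation 480 nm, emission 540 nm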
SENP8 block-2 – blocks the human protease SENP8; Q96LD8; purified SENP8, Z-RLRGG-aminoluciferin cleavage, luminescence; inhibition, % at 10 µM; actives 1.2% (n = 330,000); in the data active = inhibition above about 50%
SENP8 conf – confirmation of human SENP8 protease inhibitors | shares compounds with SENP8 block-1 | purified SENP8, Nedd8-AMC/pro-Nedd8 cleavage fluorescence, 30 min | inhibition, % at 25 µM | actives 15% (n = 1,400); in the data active = inhibition mostly above about 39%, no sharp cut-off; inactive = mostly below about 34%
* marks the source's active call; other numbers are inactive results; i = inactive; . = no result given. An excerpt weighted towards active compounds, which were near 3% of everything screened.

SMILES	SENP7 inh	SENP6 inh	SENP8 block-1	UBC13 inh	Apaf1 inhib	SENP8 block-2	SENP8 conf
CC1(c2ccccc2)CC(C)(C)n2c(O)c(C3=NC(=S)NC3=O)c3cccc1c32 (centres undefined)	3	-7	50*	-26	19	-1	16
Cc1ccc(C(=O)/C=C/c2ccc3ncccc3c2)cc1	-12	-10	6	1	8	-17	.
Cc1cc(C)n(-c2cc(N3CCN(C(=O)c4ccccc4C)CC3)ccc2[N+](=O)[O-])n1	-4	-20	53*	-8	9	1	23
CCOC(=O)c1cc[nH]c1CC(=O)NC	-1	-5	23	3	4	-3	.
CC(=O)c1ccc(-n2nnnc2SCC(=O)N2CCc3ccccc3C2)cc1	.	.	61*	.	.	.	79*
O=[N+]([O-])c1ccc2c(c1Nc1ccccc1Cl)=NC1(CCCCC1)N=2	9	15	24	-84	17	-1	.
Cc1ccc(-c2csc3ncnc(SCC(=O)NCC4CCCO4)c23)cc1 (centres undefined)	-12	-21	-9	-12	16	-13	.
O=C(CCCCCNC(=O)N1CCn2c1nc1ccccc12)N[C@@H](Cc1ccccc1)C(=O)O	2	2	47*	-14	-3	4	12
CCOc1ccc(Br)cc1C1=NN(C(C)=O)C(c2ccc([N+](=O)[O-])s2)O1 (centres undefined)	24	42	60*	-7	24	28	56*
CCOc1cc(C(=S)N2CCOCC2)cc(Br)c1OS(=O)(=O)c1ccccc1	-6	-8	42*	1	8	6	66*
Cc1ccc(NC2=C(C(=O)c3ccccc3)N(C)S(=O)(=O)c3ccccc32)cc1	4	0	46*	-17	16	8	33
CC1=NCCN1S(=O)(=O)c1cc(Cl)ccc1Cl	-8	-8	48*	-3	0	-3	9
CC(C(=O)N(C)C1CCS(=O)(=O)C1)N1C(=O)/C(=C/c2ccc(F)cc2)SC1=S (centres undefined)	7	11	17	-14	12	6	.
C/C(=N\NC(=O)c1c[nH]c2ccccc12)c1ccccn1	-2	-5	-1	7	-3	-2	.
Clc1nssc1=Nc1ccc(Br)cc1	.	.	44*	.	.	.	12
O=C(Nc1ccc(Oc2ccccc2)cc1)N[C@@H](Cc1ccccc1)C(=O)O	0	4	18	4	3	10	.
CNC(=S)N/N=C/c1ccc(-c2ccc(Cl)c([N+](=O)[O-])c2)o1	3	14	33*	4	16	14	1
CN(Cc1ccc(Cl)s1)C(=O)CN1C(=O)N(C)C2(CCCCC2)C1=O	17	-17	15	0	2	-12	.
CCN(CC)c1nc2c(c(=O)[nH]c(=O)n2C)n1CCOc1ccccc1	-13	-10	12	-6	10	-3	.
Cc1ccc2c(C)c(C)c(=O)n(C)c2c1	.	.	-26	.	.	.	.
O=C(O)c1ccccc1-c1ccccc1C(=O)Nc1nc2ccccc2s1	-6	-13	4	-7	12	-2	.
CC1(/[N+]([O-])=C/c2ccc(Cl)cc2Cl)CCCCC1=O (centres undefined)	5	19	46*	-4	-8	6	0
Cc1nn(-c2ccccc2)c(C)c1/C=N/NC(=O)c1ccc(F)cc1	-12	-19	-10	-2	7	-4	.
COc1ccc(CCNC(=O)CCC(=O)N2CCN(S(=O)(=O)c3ccc(Cl)cc3)CC2)cc1OC	-5	-17	44*	-13	4	2	8
CCCCCCN1C=CC=C/C1=C/C=C(C#N)C#N	-3	-2	50*	-67	7	-4	27
SMILES	SENP7 inh	SENP6 inh	SENP8 block-1	UBC13 inh	Apaf1 inhib	SENP8 block-2	SENP8 conf
CCOC(=O)Cn1c2ccc(OC)cc2c2nc3ccccc3nc21	3	6	58*	-21	-5	-5	11
COc1ccc(NC(=O)[C@@H]2[C@@H]3C(=O)N(C4CCCCC4)C(=O)[C@@H]3C3c4ccccc4C=CN32)cc1 (some centres undefined)	6	9	64*	-24	51*	2	38*
Cc1cc(-c2ccc(C(=O)O)s2)cnc1N	15	6	-397	24	-11	3	.
O=[N+]([O-])c1cccc(-c2ccc(/C=N/NC(=S)Nc3cccc(F)c3)o2)c1	-2	-18	52*	-24	12	6	11
COC(=O)/C(C#N)=C/c1cc(C)sc1C	15	-10	-27	-10	-11	-7	.
NS(=O)(=O)c1ccc(N/N=C/c2ccccn2)c([N+](=O)[O-])c1	-10	-28	24	-83	7	-11	.
O=C(O)COc1ccccc1/C=N/NC(=O)CSc1nnc(SCc2cccc3ccccc23)s1	1	-11	16	11	0	27	.
CCC(C)N(C(=O)COC(=O)CNC(=O)c1sc2ccccc2c1Cl)C1CCS(=O)(=O)C1 (centres undefined)	-13	-5	4	-12	5	-13	.
Cc1cc(C)n(-c2cc(N3CCN(C(=O)c4ccc(C(C)(C)C)cc4)CC3)ccc2[N+](=O)[O-])n1	0	-12	45*	-6	36	-1	22
NC(N)=N/N=C/c1ccccc1	2	-3	11	2	-8	9	.
COc1ccc(OC)c(NC(=O)COC(=O)CCS(=O)(=O)c2ccc(Cl)cc2)c1	-47	-2	16	4	4	2	.
COc1ccc(CNC(=O)[C@H](C)N2C(=O)N3CCc4c([nH]c5ccccc45)[C@@]3(C)C2=O)cc1OC	4	-3	51*	6	-5	-2	-5
COc1ccc(-c2[nH][nH]c(=O)c2NC(=O)c2ccc(C)cc2)cc1	.	.	45*	.	.	.	14
CCc1ccccc1NC(=O)CNC(=O)CCC(=O)c1cc(C)sc1C	.	.	7	.	.	.	.
COc1ccc(-c2cc3cc(OC)c(OC)cc3cn2)cc1	47	-14	-340	9	16	33	.
O=C(OCn1nnc2ccccc2c1=O)C1CCCCC1	6	-31	42*	-2	5	-5	12
CNC(=O)N(c1ccccc1)c1ccccc1	-7	-18	43*	2	7	-15	12
COC(=O)c1ccc2nc(Nc3nc4ccc(F)cc4s3)sc2c1	.	.	-443	.	.	.	.
CS(=O)(=O)c1ccc(Cl)c(NC(=O)COC(=O)CNC(=O)c2ccc3ccccc3c2)c1	-5	-10	3	-2	7	-4	.
C=CCCC(=O)NC1CC(C)(C)Cc2c1cnn2-c1ccc(OC)cc1 (centres undefined)	7	-12	20	-1	-4	-6	.

Source: PubChem
